An excerpt weighted towards active compounds, which were near 3.6% of everything screened.
AHR act: activators of human aryl hydrocarbon receptor | P35869 | AHR-responsive luciferase reporter cells, luminescence | activation, % at 5 µM | 320,000 compounds, 2.5% hits; in the data active = activation above about 47%;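 also: 0% = vehicle wells and 100% = reference agonist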
Target sequence (P35869 whole entry, looked up): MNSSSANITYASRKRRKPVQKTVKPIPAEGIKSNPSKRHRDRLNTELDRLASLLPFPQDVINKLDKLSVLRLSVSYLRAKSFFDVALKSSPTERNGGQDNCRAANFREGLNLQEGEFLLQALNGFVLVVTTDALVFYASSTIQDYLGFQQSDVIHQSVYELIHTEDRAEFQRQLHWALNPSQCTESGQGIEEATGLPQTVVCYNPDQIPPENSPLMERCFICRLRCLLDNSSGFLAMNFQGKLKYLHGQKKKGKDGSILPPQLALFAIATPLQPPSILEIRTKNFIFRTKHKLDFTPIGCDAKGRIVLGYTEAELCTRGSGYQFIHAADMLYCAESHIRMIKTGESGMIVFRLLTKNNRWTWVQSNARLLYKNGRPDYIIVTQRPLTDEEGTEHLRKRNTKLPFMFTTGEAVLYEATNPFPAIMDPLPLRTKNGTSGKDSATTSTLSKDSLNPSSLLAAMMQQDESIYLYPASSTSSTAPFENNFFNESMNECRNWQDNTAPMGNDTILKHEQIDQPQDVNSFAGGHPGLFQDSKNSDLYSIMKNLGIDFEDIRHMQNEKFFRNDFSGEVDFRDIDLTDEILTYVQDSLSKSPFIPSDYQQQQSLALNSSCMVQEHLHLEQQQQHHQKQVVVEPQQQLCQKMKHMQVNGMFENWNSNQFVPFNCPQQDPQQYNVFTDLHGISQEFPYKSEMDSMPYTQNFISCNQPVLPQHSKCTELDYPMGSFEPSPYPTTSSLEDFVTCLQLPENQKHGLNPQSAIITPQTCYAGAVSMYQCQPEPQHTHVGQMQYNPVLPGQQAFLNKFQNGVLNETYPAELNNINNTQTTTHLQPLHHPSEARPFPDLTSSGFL
PolyA inhibitor: yeast polyadenylation inhibition; 300,000 compounds, 0.02% hits; S. cerevisiae SKY197-pL101 polyadenylation reporter, beta-gal luminescence; efflux-impaired pdr1/pdr3 knockout yeast; score 100 = 6 SD above DMSO; activity score, % at 12 µM; AID 1875;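 active = lowest replicate activity score at least 50, where 100 means six control SD above control mean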;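 also: yeast exposed to compound for 9 h at 30 °C; higher score means more reporter readthrough which indicates perturbed polyadenylation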
PERK inhibitor: inhibitors of human PERK kinase. inhibition, % at 5.6 µM. 220,000 compounds, 0.17% hits. Q9NZJ5. CHO PERK-DD fusion, SEAP luminescence translation reporter;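 active = inhibition above the mean inhibition of all tested compounds plus 3 SD, set separately per screening campaign, cut at about 2.9% in these data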;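 also: PERK kinase domain activated by AP20187 dimerizer at 100 nM; 0% = DMSO with dimerizer and 100% = rapamycin at 8.4 µM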
STAT3 activator: STAT3 signaling activation. U3A cells, IL-6 STAT3-luciferase reporter, luminescence; 100% = signal with IL-6 EC80 alone. activation (% of control), % at 5.6 µM. 190,000 compounds, 0.91% hits. AID 871;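 active = activation above the screen-wide mean of compound activation plus 3 SD, cut at about 130% in these data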;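 also: 0% = background luminescence of wells with medium and substrate only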
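Material: human U3A cells carrying STAT3-luciferase construct. Measured by: reporter luminescence signal. Timing: compound 1 h, then IL-6 6 h at 37 °C.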
Hsp70 act: transcriptional activators of Hsp70 | HeLa Hsp70 promoter luciferase reporter, luminescence; scaled: vehicle 0, proteasome-inhibitor control 100% | activation, % at 10 µM | 200,000 compounds, 0.04% hits;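 active = activation above the mean across all tested compounds plus 3 SD, cutoff set per campaign, cut at about 5.5% in these data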;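 also: 100% = MG132 at 30 µM as the positive control and 0% = DMSO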
HSF1 inhib: HSF1 inhibition. 300,000 compounds, 0.77% hits. activity change, negative = inhibition, % at 7.5 µM (by protocol). NIH3T3-HGL HSE-luciferase, MG132-induced, luminescence 8 h; active compounds read low. AID 2098;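 active = more than half of replicate wells show activity change below -50%, luminescence cut by over half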;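 also: luciferase reports HSF-1 transcriptional activity via heat shock element; 0% = median of DMSO wells and -100% = zero luminescence signal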
Starred values were filed as active, the others as inactive; / = no result shown.

SMILES	AHR act	PolyA inhibitor	PERK inhibitor	STAT3 activator	Hsp70 act	HSF1 inhib
N/C(=N\OC(=O)c1cccc(Cl)c1)c1cccnc1	75.4*	-8.9	-0.8	100.8	0.1	15.7
CC(=O)Nc1cccc(OCCCNC(=O)c2ccc(C(C)(C)C)cc2)c1	47.4*	10.0	-1.0	/	/	12.2
COc1cc(C=O)ccc1OC(=O)Nc1ccccc1	2.9	-1.7	/	/	/	4.0
Cc1c(/C=N/NC(=O)CNc2ccccc2)c2ccccn2c1C(=O)c1ccccc1	52.8*	9.0	-0.2	106.0	-0.4	0.6
O=c1c2ccccc2nc2n1CCC2	2.5	-4.8	1.6	103.3	0.1	-1.3
CCOC(=O)Cc1csc(N/N=C\c2ccccc2OC)n1	51.1*	12.6	/	/	/	15.1
CCc1ccc(NC(=O)CSc2nnc(Cn3c(=O)sc4ccccc43)n2C)cc1	78.0*	/	0.0	96.8	-0.5	/
Cc1ccc(C)c2nc3sc(C(=O)N4CCOCC4)c(N)c3cc12	20.3	-30.7	0.2	103.1	0.2	-2.2
O=C(c1ccc2ccccc2n1)N1CCN(c2ccccc2)CC1	2.8	-3.3	0.1	98.7	0.1	/
C=CCNC(=O)c1cc2c(=O)n3cccc(C)c3nc2s1	14.2	16.7	/	/	/	1.8
Cc1ccc(C)c(S(=O)(=O)N2CCN(C(=O)[C@H](Cc3ccccc3)NC(=O)c3ccco3)CC2)c1	0.4	/	/	/	/	/
CCCOc1ccc(C(=O)NC(=S)Nc2nc3ccccc3s2)cc1	82.0*	4.4	0.9	129.2	0.2	-19.8
CCc1ccc(C(=O)N/N=C(\C)c2ccncc2)s1	36.4	-13.4	/	/	/	-73.7*
Cn1cnc2c1c(=O)n(Cc1ccccc1)c(=O)n2C	2.9	13.6	/	/	/	-5.3
CC(/C=C1\SC(=S)N(CCC(=O)Nc2ccccc2O)C1=O)=C\c1ccccc1	2.6	-1.3	/	/	/	-69.1*
Cc1ccc(CN(C(=O)COc2ccc(C)c(C)c2)C2CCS(=O)(=O)C2)o1 (stereo unspecified)	3.3	-1.5	/	/	/	5.8
CCC(C)N(C(=O)Cn1c(=O)cnc2ccccc21)C1CCS(=O)(=O)C1 (stereo unspecified)	0.3	29.8	/	/	/	-6.2
C/C(=N/NC(=O)c1ccc(C)s1)c1ccncc1	/	-2.7	/	/	/	2.6
COc1ccc(-n2nc3cc(C)c(N)cc3n2)cc1Cl	25.6	8.3	/	/	/	24.4
O=C(Nc1ccc(N2CCCCCC2)cc1)c1ccccc1Cl	2.0	-22.2	0.1	108.8	0.7	29.0
CCOC(=O)Cn1cc(C#N)c2cccc(CC)c21	1.2	-11.2	3.3*	98.4	0.0	1.4
O=C(N/N=C/c1cn(-c2ccccc2)nc1-c1cc2ccccc2o1)c1ccncc1	68.3*	20.0	-1.0	115.3	0.1	15.1
Cc1cccc(NC(=S)NNc2cccc(Cl)c2)c1	53.1*	10.2	/	/	/	19.2
O=C(Nc1ccccc1)Nc1sccc1-c1nc2ccccc2s1	71.9*	-32.3	-0.8	/	/	4.1
Cc1cc(NC(=O)/C=C/c2cccc(F)c2)n(-c2nc3ccccc3[nH]2)n1	74.2*	-4.3	0.7	74.1	-0.3	6.9
SMILES	AHR act	PolyA inhibitor	PERK inhibitor	STAT3 activator	Hsp70 act	HSF1 inhib
Cc1cc(Nc2ncc(Cl)cc2Cl)n(-c2ccccc2C)n1	2.0	-27.1	0.0	111.5	-0.1	-4.7
O=C(N/N=C/c1c[nH]c2ccccc12)c1ccncc1	26.2	-11.0	0.8	99.5	0.0	-0.5
O=C(Nc1ccc(Cl)cc1)c1csc(-c2ccccc2)n1	96.8*	7.7	1.8	104.3	0.0	-6.3
CC(=O)c1ccc(OCC(=O)N2CCCC2c2ccc3c(c2)OCCCO3)cc1 (stereo unspecified)	-0.1	/	/	/	/	/
S=c1[nH]nc(-c2ccc(Cl)cc2)n1/N=C/c1cccs1	75.2*	-18.8	2.1	/	/	-6.6
Cc1ccc(C(=O)NCC(=O)OCC(=O)N(CC(C)C)c2c(N)n(Cc3ccccc3)c(=O)[nH]c2=O)cc1	-2.0	1.8	/	/	/	-0.2
Fc1ccccc1-c1nc(-c2ccc(Cl)cc2)no1	85.4*	2.9	-0.5	124.1	0.1	15.0
O=C(Nc1ccccc1-c1nc2ccccc2s1)C1=COCCO1	93.1*	-28.1	0.5	92.8	-0.2	7.3
Nc1cccn2c(-c3ccc(Cl)c(Cl)c3)cnc12	22.4	13.0	0.5	114.7	0.2	22.8
